Experimental data taken from PMC5732839 (Cancer research, 2017).
Entries after “also recorded” stand apart in the source; their conditions may differ.

How the values were obtained:
acid ceramidase = settings: cited from earlier work
22Rv1 cells [1] = experiment: Cell proliferation; type: cell-based; settings: 22Rv1, B13 for 5 d
Procedure, shortened: (§1)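 Cells seeded at 3000–5000/well, exposed to a range of test-compound concentrations for 5 d. Medium swapped for 100 µL phenol-red-free medium, 10 µL of 12 mM MTT stock added, 37 °C 4 h; stopped with 100 µL 10% SDS in 0.01 M HCl, further 4 h at 37 °C; absorbance at 570 nm. Mean ± SEM of n=6 wells, two-sided Student's t test.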

[2] = Toxicity in host mice carrying PC-3 xenografts; type: in vivo, SCID mice
22Rv1 cells [3] = experiment: Transwell invasion assay; type: cell-based; settings: 22Rv1, 15 µM B13
Procedure, shortened: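 22Rv1 cells at about 80% confluence were serum-starved for 24 h, then seeded in Transwell inserts. The top well held medium with 15 µM test compound or DMSO, and the receiver well held 10% FBS. After 48 h, cells were fixed with 3.7% formaldehyde (2 min) then methanol (20 min). Staining was 0.1% crystal violet for 15 min in the dark at room temperature. Non-migrated cells were swabbed off, and migrated cells were imaged and counted.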

LNCaP cells = experiment: Cell proliferation; type: cell-based; settings: B13 for 5 d
Procedure, shortened: as §1

[4] = test system: LNCaP, 22Rv1, PC-3, and DU145 cells; experiment: Cell cycle analysis by flow cytometry; type: cell-based; settings: tested prostate cancer cells, B13 for 3 d
Procedure, shortened: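 Cells were grown in ATCC-recommended medium, and after attachment the medium with or without 15 or 30 µM test compound was renewed every 24 h for 3 days. 1 × 10^6 cells were PBS-washed and fixed in 70% ethanol for 1 h at 4 °C. They were stained with propidium iodide/RNase for 30 min in the dark at room temperature. Flow cytometry used 488 nm excitation and 585 nm emission, and G0/G1, S and G2/M percentages were compared with control.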

Src myristoylation [5] = experiment: Src myristoylation by Click chemistry in SYF1+Src; type: cell-based, mouse; settings: ectopically expressed Src kinase, SYF1+Src(WT) cells, myristic acid-azide 60 µM
Procedure, shortened: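 Mouse SYF1 (Src−/−Yes−/−Fyn−/−) fibroblasts were lentivirally transduced with wild-type Src and grown in DMEM with 2% fatty-acid-free BSA. They were pretreated with test compound at 0, 1, 5, 15 or 30 µM for 2 h, then given 60 µM myristic acid-azide. M-PER lysates underwent Click labelling with 40 µM alkyne-biotin and CuSO4. Myristoyl-Src (60 kDa) was detected with streptavidin-HRP, and total Src and GAPDH by immunoblot.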

Src myristoylation [6] = experiment: Src myristoylation by Click chemistry in PC-3 cells; type: cell-based; settings: endogenous Src kinase, myristic acid-azide 60 µM
PNT2 cells = experiment: Cell cycle analysis by flow cytometry; type: cell-based
pSrc(Y416), pFAK, pAkt = experiment: Immunoblotting of Src signaling in PC-3 total lysates; type: cell-based; settings: PC-3 cells
PC-3 cells [7] = experiment: Cell proliferation; type: cell-based; settings: PC-3, B13 for 5 d
Procedure, shortened: as §1

DU145 cells [8] = experiment: Cell proliferation; type: cell-based; settings: DU145, B13 for 5 d
Procedure, shortened: as §1

SYF1-Src(Y529F) cells = experiment: Soft agar colony formation assay; type: cell-based, mouse
DU145 cells [9] = experiment: Immunoblotting of cell cycle proteins; type: cell-based
Procedure, shortened: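 DU145 cells were treated with or without different concentrations of test compound. Lysates were immunoblotted for CDK2, CDK6, cyclin D1, p27 and tubulin.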

PC-3 xenograft tumors = experiment: PC-3 xenograft tumor growth; type: in vivo, SCID mice; settings: 75 mg/kg i.v. twice a week for 6 weeks
[10] = test system: de novo synthesized Src kinase; experiment: 293T cells expressing doxycycline inducible Src; type: cell-based
Procedure, shortened: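 293T-rtTA cells carrying lentiviral TRE/Src(Y529F) in DMEM with 10% FBS; Src induced with or without doxycycline 1 µg/mL plus 0 (DMSO), 15 or 30 µM test compound for 24 h. Lysed in TNE buffer (pH 7.4, protease/phosphatase inhibitors), needle-homogenised, spun 14,000 rpm 10 min (supernatant = cytosol); pellet extracted with 60 mM β-octylglucoside on ice 30 min, spun 14,000 rpm 20 min 4°C (total membrane). Immunoblot: […] antibody, caveolin-1/GAPDH markers.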

PC-3 cells [11] = experiment: Wound-healing; type: cell-based; settings: PC-3, 15 µM B13
Procedure, shortened: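 PC-3 cells (8×10^5 per well) were grown 24 h to 95% confluence, then scratched with a 1 mL pipette tip. Wells were washed to remove floating cells and refed with fresh medium containing 15 µM test compound. The wound space was imaged daily.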

PC-3 cells [12] = experiment: Immunoblotting of cell cycle proteins; type: cell-based
PNT2 normal cells = experiment: Cell proliferation; type: cell-based
293T cells = experiment: Cell proliferation; type: cell-based
NMT1 = biological target: T1, NMT1 (Homo sapiens, UniProt P30419); experiment: Fluorescence-based NMT1 enzymatic activity assay; type: biochemical
T1 sequence (P30419 109-496): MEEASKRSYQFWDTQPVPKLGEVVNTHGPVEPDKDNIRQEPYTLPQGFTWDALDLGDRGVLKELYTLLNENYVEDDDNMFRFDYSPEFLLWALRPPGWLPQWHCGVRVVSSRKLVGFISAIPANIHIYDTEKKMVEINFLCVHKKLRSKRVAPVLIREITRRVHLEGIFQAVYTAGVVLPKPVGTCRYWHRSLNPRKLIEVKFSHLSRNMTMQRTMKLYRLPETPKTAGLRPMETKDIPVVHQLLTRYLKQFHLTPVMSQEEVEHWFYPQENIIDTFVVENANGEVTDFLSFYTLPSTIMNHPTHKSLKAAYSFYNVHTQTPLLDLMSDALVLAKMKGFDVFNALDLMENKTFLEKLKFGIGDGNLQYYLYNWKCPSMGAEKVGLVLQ

For `CCCCCCCCCCCCCCN[C@H](CO)[C@H](O)c1ccc([N+](=O)[O-])cc1` [LCL204], the “Inhibition of acid ceramidase relative to B13” value (acid ceramidase) is given as “higher inhibitory potential than B13”.

In the case of `CCCCCCCCCCCCCC(=O)N[C@H](CO)[C@H](O)c1ccc([N+](=O)[O-])cc1` [B13, N-[(1R,2R)-2-hydroxy-1-(hydroxymethyl)-2-(4-nitrophenyl)ethyl]-tetradecanamide], the Proliferation (22Rv1 cells [1]) is reported as “significantly inhibited proliferation; also recorded: significant inhibition”, the Body weight change ([2]; 75 mg/kg i.v. twice a week) is reported as “no significant changes” and the “Organs' weight change” value ([2]; 75 mg/kg i.v. twice a week) is reported as “no significant changes”. The “Pathological toxicity to major organs (liver, kidney, lung; H&E)” value ([2]; 75 mg/kg i.v. twice a week for 6 weeks) was “no observed pathological toxicity”, the Invasion (22Rv1 cells [3]) was “suppressed invasion” and the Proliferation (LNCaP cells) was “less sensitive”. The Cell cycle progression [4] was “significantly inhibited”, the “Src myristoylation (myristoyl-Src level)” value (Src myristoylation [5]) was “inhibited Src myristoylation” and the “Src myristoylation (myristoyl-Src level)” value (Src myristoylation [6]) was “inhibited Src myristoylation”. The Cell cycle (PNT2 cells) was “did not affect the cell cycle”, the “Src kinase tyrosine phosphorylation [pSrc(Y416)]” value (pSrc(Y416), pFAK, pAkt) was “inhibited Src kinase tyrosine phosphorylation” and the “pFAK and pAkt levels” value (pSrc(Y416), pFAK, pAkt) was “down-regulation of pFAK and pAkt”. The Proliferation (PC-3 cells [7]) was “significantly inhibited proliferation; also recorded: significant inhibition”, the Proliferation (DU145 cells [8]) was “significantly inhibited proliferation” and the “Src(Y529F)-induced colony formation (transformation)” value (SYF1-Src(Y529F) cells) was “the transformation was inhibited”. The “Expression of CDK2, cyclin D1 and p27” value (DU145 cells [9]) was “decreased expression of CDK2 and cyclin D1, increased expression of p27”, the “Expression of CDK6” value (DU145 cells [9]) was “decreased expression of CDK6” and the “Size and weight of PC-3 xenograft tumors” value (PC-3 xenograft tumors) was “significantly inhibited the size and weight”. For the same molecule, the “De novo synthesized Src-induced signaling” value ([10]; Dox 1 µg/ml, 15 and 30 µM B13, 24 h) was “suppression of de novo synthesized Src-induced signaling”, the “Non-phosphorylated Src kinase [non-pSrc(Y527)] at the cytoplasmic membrane” value ([10]; doxycycline induced, membrane fraction) was “reduced” and the Migration (PC-3 cells [11]) was “suppressed”. For the same molecule, the “Inhibition of acid ceramidase” value (acid ceramidase) was “can inhibit acid ceramidase”, the “Expression of CDK2, cyclin D1 and p27” value (PC-3 cells [12]) was “decreased expression of CDK2 and cyclin D1, increased expression of p27” and the Proliferation (PNT2 normal cells) was “limited effect”. The Proliferation (293T cells) was “did not affect” and the IC50 (NMT1) was 77.6 µM.
